Screens: PubChem BioAssay, Broad Institute
Hits are enriched below; roughly 1.2% of the tested compounds scored in any of these assays.
ARNT TACC3 PPI – disruptors of ARNT/TACC3 protein interaction, primary screen, biochemical, AlphaScreen, single concentration | Transforming acidic coiled-coil-containing protein 3 (Homo sapiens), Q9Y6A5 | AlphaScreen His-ARNT PAS-B/GST-TACC3 binding, luminescence; TACC3 fragment carries E629A point mutation | inhibition, % at 9.99 µM | actives 0.66% (n = 390,000);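 active = mean inhibition of replicates at least 50% and at least half of replicates each reaching 50%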;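 also: 0% = complete ARNT plus TACC3 wells and 100% = ARNT alone without TACC3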
CAL PDZ FP-1 – CAL PDZ peptide-binding inhibitors, primary screen, biochemical, fluorescence polarization, Cer-tagged CAL PDZ, HTS | inhibition, % at 20 µM | AID 504414, 2011 | actives 0.02% (n = 330,000) | purified CAL PDZ, TMR-peptide fluorescence polarization, 1 h | Golgi-associated PDZ and coiled-coil motif-containing protein (Homo sapiens), Q9HD26;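 active = highest replicate inhibition of at least 40%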;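 also: plate controls were DMSO neutral control wells for no effect and unlabeled competitor peptide control wells for full effect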
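System: tagged CAL PDZ domain. Schedule: 1 h room-temperature incubation prior to read. Signal: fluorescence polarization (mP). Measure: percent inhibition from loss of millipolarization.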
CAL PDZ FP-2 – untagged CAL PDZ binding inhibitors, primary screen, biochemical, fluorescence polarization, HTS | Golgi-associated PDZ and coiled-coil motif-containing protein (Homo sapiens), Q9HD26 | purified CAL PDZ, TMR-peptide fluorescence polarization, 1 h | AID 602252, 2012 | actives 0.92% (n = 300,000) | inhibition, % at 24.9 µM;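 active = mean inhibition of at least 30% with at least half of replicates also reaching 30%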;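 also: 0% = DMSO neutral control and 100% = excess unlabeled competitor peptide PRC23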
An asterisk follows results filed as active; · = no result given; + = active, no number.

SMILES	ARNT TACC3 PPI	CAL PDZ FP-1	CAL PDZ FP-2
O=c1[nH]c(=O)n(Cc2ccco2)c(O)c1C=NCc1ccco1	-1.7	-2.4	0.6
CCCCC(=O)N/N=C/c1c(O)n(Cc2ccco2)c(=O)[nH]c1=O	72.3*	-0.5	-1.6
N#Cc1cccc(-c2ccc([C@H]3[C@@H](CO)N4CCCCN(C(=O)Cc5ccccc5)C[C@H]34)cc2)c1	2.9	·	·
Nc1cc(N2CCNCC2)c([N+](=O)[O-])cc1Cl	0.3	-0.4	-6.9
CCOC(=O)c1cnc(N2CC2)nc1N	5.7	-0.3	-0.3
CCC(=O)N1[C@@H]2c3ccc(-c4ccc(F)cc4)c(=O)n3C[C@H]1[C@H](CO)[C@H]2C(=O)OC	3.6	·	·
CCn1c(=O)n(CC)c2cc([N+](=O)[O-])c(N3CCNCC3)cc21	1.7	13.3	69.1*
Cc1c(C)c2ccc(OCC(=O)N3CCC(C(=O)O)(c4ccccc4)CC3)cc2oc1=O	23.9	-0.2	40.8*
COc1cccc(CN2CCNCC2)c1OC	-0.2	15.2	89.8*
O=C(N/N=C/c1c(O)n(C2CCCCC2)c(=S)[nH]c1=O)c1ccccc1	30.4	-0.9	-0.5
O=C(N/N=C/c1c(O)n(Cc2ccco2)c(=O)[nH]c1=O)c1ccccc1O	65.1*	1.3	6.1
O=C(O)[C@H]1[C@H](CO)[C@H]2Cn3c(ccc(-c4cccnc4)c3=O)[C@@H]1N2S(=O)(=O)c1ccccc1F	-16.0	·	·
CCCC#Cc1ccc([C@H]2[C@H](CO)N3CCCCN(C(=O)Cc4ccccn4)C[C@@H]23)cc1	2.3	·	·
COC(=O)[C@H]1[C@H](CO)[C@H]2Cn3c(ccc(-c4ccccc4F)c3=O)[C@@H]1N2Cc1cccnc1	-3.9	·	·
O=C(O)[C@@H]1[C@@H](CO)[C@@H]2Cn3c(ccc(-c4cccnc4)c3=O)[C@H]1N2C(=O)Nc1cc(F)ccc1F	1.3	·	·
Cc1c(C)c2ccc(OCC(=O)N3CCC(C(=O)O)(c4ccccc4)CC3)c(C)c2oc1=O	2.2	-0.3	2.3
CN(C)C1C(=O)C(C(N)=O)=C(O)C2(O)C(=O)C3=C(O)c4c(O)cccc4C(C)(O)C3CC12 (stereo not given)	4.5	0.8	-1.4
FC(F)(F)c1ccccc1CCN1CCNCC1	-4.3	0.8	32.9*
CC(=O)Nc1ccc(N=Cc2c(O)n(Cc3ccco3)c(=O)[nH]c2=O)cc1	-12.2	-2.3	·
O=C(N/N=C/C1C(=O)NC(=S)N(c2ccccc2)C1=O)c1cc(Br)c(O)c(Br)c1 (stereo not given)	65.1*	·	4.3
COC(=O)[C@@H]1[C@@H](CO)[C@@H]2Cn3c(ccc(-c4ccccc4F)c3=O)[C@H]1N2Cc1ccccc1	+	·	·
CN1CCN(c2ccc3nccnc3c2)CC1	-2.8	-1.2	-5.4
CC(C)(C)C(=O)O[C@H]1CC[C@@]2(C)C(=CC(=O)C3C2CC[C@]2(C)C(=O)CCC32)C1 (stereo not given in full)	-2.8	-0.4	84.9*
CCCCC(=O)N/N=C/c1c(O)n(-c2cccc3ccccc23)c(=O)[nH]c1=O	60.7*	-0.1	5.0
CC=Cc1ccc2n(c1=O)C[C@H]1[C@H](CO)[C@@H](C(=O)OC)[C@@H]2N1CC1CCCCC1 (mixture of isomers)	-7.9	·	·
SMILES	ARNT TACC3 PPI	CAL PDZ FP-1	CAL PDZ FP-2
O=C(Cc1cccnc1)N1CCCCN2[C@H](CO)[C@H](c3ccc(C#CC4CC4)cc3)[C@H]2C1	3.7	·	·
CCN(CC)C(=O)c1ccc(NC(=S)NC(=O)CCc2ccccc2)cc1	1.9	-0.2	9.6
CCn1c(O)c(/C=N/NC(=O)c2ccncc2)c(=O)[nH]c1=S	·	-1.9	-2.5
CSc1ncc(CN2CCCC(C(=O)c3cccc(Cl)c3)C2)cn1 (stereo not given)	2.8	-0.5	47.9*
O=C(Cc1ccncc1)N1CCCCN2[C@H](CO)[C@@H](c3ccc(-c4ccncc4)cc3)[C@H]2C1	1.0	·	·
FC(F)(F)c1ccccc1CN1CCN(Cc2ccccc2)CC1	-4.8	0.8	-4.5
CC(C(=O)Nc1ccc(Br)cc1C(=O)c1ccccc1)N1CCCCC1 (stereo not given)	4.0	0.8	-4.3
CCCC#Cc1ccc([C@H]2[C@H]3CN(C(=O)Cc4ccccn4)CCCCN3[C@H]2CO)cc1	3.3	·	·
O=C(c1cccc(Cl)c1)C1CCCN(Cc2ccon2)C1 (stereo not given)	·	-2.9	-0.4
CCc1nc2ccc(N3CCN(C)CC3)cc2nc1CC	-3.7	-1.7	48.8*
Clc1ccc(C(Cl)(Cl)Cl)c(Cl)c1	·	-0.3	70.5*
CCCCC(=O)N/N=C/c1c(O)n(C2CC2)c(=S)[nH]c1=O	0.8	-0.1	·
Cc1ccc(OP2(=O)Nc3cc(C)c(C)cc3S2)cc1 (stereo not given)	46.3*	-1.9	0.4
O=C1NC(=O)C(Cc2ccccc2)(Cc2ccccc2)C(=O)N1	-8.1	-0.2	-1.3
CCC(C)n1c(O)c(/C=N/NC(=O)c2ccncc2)c(=O)[nH]c1=S (stereo not given)	64.6*	-0.9	·
CCCNC(=O)[C@@H]1[C@@H](CO)[C@@H]2Cn3c(cccc3=O)[C@H]1N2CCC	-6.5	·	·
CN(C)C(=O)[C@@H]1[C@@H](CO)[C@@H]2Cn3c(cccc3=O)[C@H]1N2CC1CC1	1.2	·	·
COC(=O)[C@H]1[C@H](CO)[C@H]2Cn3c(ccc(-c4cccnc4)c3=O)[C@@H]1N2S(=O)(=O)c1ccccc1F	-11.1	·	·
CN1[C@@H](CO)[C@@H]2c3ccccc3NC[C@@H]21	1.9	·	·
CCC(C)n1c(O)c(/C=N/Nc2ccccc2)c(=O)[nH]c1=S (stereo not given)	-7.5	-1.4	15.6
O=C1NC(=O)C(Nc2ccccc2)C(=O)N1	32.9*	-1.8	-4.7
CCN(CC)C(=O)c1ccc(NC(=O)CCCSc2ccccc2)cc1	3.0	-0.8	80.2*
CCN1CCN(c2ccc(N)cc2)CC1	27.4	-0.9	-1.2
COc1cc2c(c(OC)c1OC)-c1ccc(O)cc1C(NC(C)=O)CC2 (stereo not given)	-4.8	0.0	1.6
CCCCC(=O)N/N=C/c1c(O)n(CCCC)c(=S)[nH]c1=O	61.2*	-1.4	·
O=C(N/N=C/c1c(O)n(Cc2ccc(F)cc2)c(=S)[nH]c1=O)c1ccncc1	60.9*	-0.1	-2.2
O=c1[nH]c(=O)n(-c2cccc3ccccc23)c(O)c1C=NCCCn1ccnc1	-6.5	1.1	0.7
O=C(Cc1ccccc1)N1CCCCN2[C@@H](CO)[C@H](c3ccc(C#Cc4ccccc4)cc3)[C@@H]2C1	-22.0	·	·
